Values belong to the molecule of their own block, whether it stands above or below them. Activity calls are given as the source filed them. The rule behind the calls is not given here.
Assays:
SK-BR-3 [1] = assay: Cytotoxicity against human SKBR3 cells after 72 hrs by MTT assay; assay type: functional, cell-based; details: SK-BR-3, 72 h
How it was run: (§1)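 MTT growth-inhibition assay on SKBR-3 breast cancer and CEM leukemia cells, 72 h exposure over 0.1–10 μM. IC50 is the concentration giving 50% growth inhibition, derived by linear regression and reported as a mean of six experiments. Single-concentration entries are taken at 10 μM, the top of the range.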

CCRF-CEM [2] = assay: Cytotoxicity against human CCRF-CEM cells after 72 hrs by MTT assay; assay type: functional, cell-based; how it was run: as §1
[3] = target: DNA topoisomerase 2-alpha (Homo sapiens) (UniProt P11388); assay: Stimulation of human recombinant topoisomerase 2alpha-mediated SV40 DNA cleavage at 10 uM after 45 mins by PAGE
DNA topoisomerase 2-alpha (Homo sapiens), sequence (P11388 whole entry): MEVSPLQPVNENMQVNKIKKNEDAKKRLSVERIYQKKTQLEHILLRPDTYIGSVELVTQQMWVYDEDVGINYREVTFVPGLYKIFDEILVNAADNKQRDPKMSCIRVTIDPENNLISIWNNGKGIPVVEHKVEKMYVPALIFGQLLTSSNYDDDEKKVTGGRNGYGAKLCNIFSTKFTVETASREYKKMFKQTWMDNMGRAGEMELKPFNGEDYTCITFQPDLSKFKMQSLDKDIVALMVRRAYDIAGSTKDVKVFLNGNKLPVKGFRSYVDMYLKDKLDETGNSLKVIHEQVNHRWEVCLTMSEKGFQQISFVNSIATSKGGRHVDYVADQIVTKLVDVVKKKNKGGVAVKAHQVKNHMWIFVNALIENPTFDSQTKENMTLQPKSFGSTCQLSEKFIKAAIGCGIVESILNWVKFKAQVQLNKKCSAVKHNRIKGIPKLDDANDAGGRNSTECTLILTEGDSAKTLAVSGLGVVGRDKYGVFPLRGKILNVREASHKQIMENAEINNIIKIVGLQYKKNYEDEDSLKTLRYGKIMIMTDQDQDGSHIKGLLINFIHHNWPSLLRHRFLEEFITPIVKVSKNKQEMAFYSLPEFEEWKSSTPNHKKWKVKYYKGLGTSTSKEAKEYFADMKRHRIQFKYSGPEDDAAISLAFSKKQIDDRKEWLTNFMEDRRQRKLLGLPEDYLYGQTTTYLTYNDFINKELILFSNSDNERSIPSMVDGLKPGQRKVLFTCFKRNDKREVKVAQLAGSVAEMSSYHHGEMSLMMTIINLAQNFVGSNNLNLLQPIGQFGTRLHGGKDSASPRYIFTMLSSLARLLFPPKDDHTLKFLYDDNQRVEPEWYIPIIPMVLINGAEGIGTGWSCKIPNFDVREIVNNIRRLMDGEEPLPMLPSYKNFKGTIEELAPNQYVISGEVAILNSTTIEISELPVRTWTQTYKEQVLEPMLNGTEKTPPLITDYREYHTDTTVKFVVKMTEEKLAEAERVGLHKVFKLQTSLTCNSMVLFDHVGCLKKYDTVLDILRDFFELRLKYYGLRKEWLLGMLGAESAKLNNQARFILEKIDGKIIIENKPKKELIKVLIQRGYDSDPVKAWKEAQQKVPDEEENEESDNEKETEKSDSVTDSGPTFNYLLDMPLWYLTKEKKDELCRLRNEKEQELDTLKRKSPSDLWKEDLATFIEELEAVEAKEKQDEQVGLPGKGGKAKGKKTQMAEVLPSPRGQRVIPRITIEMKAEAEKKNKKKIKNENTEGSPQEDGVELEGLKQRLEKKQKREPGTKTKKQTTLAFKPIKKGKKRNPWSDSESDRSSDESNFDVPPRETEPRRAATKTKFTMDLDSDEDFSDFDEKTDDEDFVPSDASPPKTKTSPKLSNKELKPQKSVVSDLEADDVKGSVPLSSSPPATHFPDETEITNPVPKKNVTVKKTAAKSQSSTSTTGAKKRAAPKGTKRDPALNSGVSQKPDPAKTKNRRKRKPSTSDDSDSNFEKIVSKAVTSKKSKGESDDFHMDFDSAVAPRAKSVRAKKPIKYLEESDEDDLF
How it was run: (§2)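 Cleavage assay with recombinant human DNA topoisomerase IIα, using SV40 DNA as substrate, to test for stimulation of DNA cleavage (poison activity).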

[4] = target: DNA topoisomerase 2-alpha (Homo sapiens) (UniProt P11388); assay: Stimulation of human recombinant topoisomerase 2alpha-mediated SV40 DNA cleavage at 50 uM after 45 mins by PAGE; how it was run: as §2
CCRF-CEM [5] = assay: Cytotoxicity against human CCRF-CEM cells at 10 uM after 72 hrs by MTT assay; assay type: functional, cell-based; how it was run: as §1
SK-BR-3 [6] = assay: Cytotoxicity against human SKBR3 cells at 10 uM after 72 hrs by MTT assay; assay type: functional, cell-based; how it was run: as §1
Calf thymus DNA = assay: Displacement of ethidium bromide from calf thymus DNA by fluorescence assay; assay type: nucleic-acid assay, Bos taurus; details: for Kapp: Bos taurus
How it was run: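 Fluorometric intercalator displacement. EC50 is the drug concentration that cuts DNA-bound ethidium fluorescence by 50%, given as the mean of three determinations ± SEM. Apparent binding constant is calculated taking the ethidium binding constant as 10^7 M-1.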

HL-60 [7] = assay: Induction of apoptosis in human HL60 cells assessed as caspase 3 activation at 5 uM after 4 hrs by DEVDase activity assay; assay type: functional, cell-based
How it was run: (§3)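 HL60 cells exposed to 5 μM for 4 or 24 h. DEVDase (effector caspase 3/7) activity measured on the DEVD peptide substrate.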

HL-60 [8] = assay: Induction of apoptosis in human HL60 cells assessed as caspase 3 activation at 5 uM after 24 hrs by DEVDase activity assay; assay type: functional, cell-based; how it was run: as §3
HL-60 [9] = assay: Induction of apoptosis in human HL60 cells assessed as decrease in procaspase 3 level at 5 uM after 4 hrs by Western blotting; assay type: functional, cell-based
How it was run: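 HL60 cells incubated 4 h with 5 μM. Extracted proteins analysed by Western blot for the 32 kDa procaspase 3 precursor and its active proteolytic fragment.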

HL-60 [10] = assay: Induction of apoptosis in human HL60 cells assessed as caspase 3 activation after 4 hrs by DEVDase activity assay; assay type: functional, cell-based
How it was run: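 HL60 cells treated 4 h at the indicated doses, then collected. Caspase (DEVDase) activity determined.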

SH-SY5Y [11] = assay: Induction of apoptosis in human SH-SY5Y cells assessed as caspase 3 activation at 5 uM after 24 hrs by DEVDase activity assay; assay type: functional, cell-based
How it was run: (§4)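 SH-SY5Y neuroblastoma, H9c2 heart and Jurkat T cells treated 24 h with 5 μM. Caspase (DEVDase) activation measured, reported as mean ± SEM of triplicates.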

H9c2 = assay: Induction of apoptosis in rat H9c2 cells assessed as caspase 3 activation at 5 uM after 24 hrs by DEVDase activity assay; assay type: cell-based; details: h9c2, 24 h; how it was run: as §4
Jurkat = assay: Induction of apoptosis in human Jurkat T cells assessed as caspase 3 activation at 5 uM after 24 hrs by DEVDase activity assay; assay type: functional, cell-based; how it was run: as §4
SH-SY5Y [12] = assay: Cytotoxicity against human SH-SY5Y assessed as cell survival at 1 uM after 72 hrs by trypan blue exclusion assay; assay type: functional; details: read-out: Survival
How it was run: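 SH-SY5Y neuroblastoma cells incubated with compound at 1 to 5 μM for the indicated times, including 24 h and 72 h. Viable cells were then counted by dye exclusion and expressed as cell survival.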

SH-SY5Y [13] = assay: Cytotoxicity against human SH-SY5Y at 1 to 5 uM after 72 hrs by trypan blue exclusion assay; assay type: functional, cell-based
How it was run: (§5)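 SH-SY5Y neuroblastoma cells incubated with compounds at 1 to 5 μM for the indicated times up to 72 h. Viable cells counted by dye exclusion.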

SH-SY5Y [14] = assay: Cytotoxicity against human SH-SY5Y after 72 hrs by trypan blue exclusion assay; assay type: functional, cell-based; how it was run: as §5
SH-SY5Y [15] = assay: Cytotoxicity against human SH-SY5Y assessed as p53 protein accumulation at 1 uM after 20 hrs by Western blotting; assay type: functional, cell-based
How it was run: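 SH-SY5Y extracts prepared after 20 h incubation at the indicated concentrations. p53 content measured by Western blot, 50 μg protein loaded per point.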

SH-SY5Y [16] = assay: Cytotoxicity against human SH-SY5Y assessed as cell viability at 5 uM after 20 hrs by trypan blue exclusion assay; assay type: functional; details: read-out: Activity
How it was run: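 SH-SY5Y cells exposed to 5 μM for 20 h. Viable cell fraction assessed by dye exclusion.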

SH-SY5Y [17] = assay: Cytotoxicity against human SH-SY5Y assessed as decrease in ERK1 protein level at 5 uM after 20 hrs by Western blotting; assay type: functional, cell-based
How it was run: (§6)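 SH-SY5Y cells treated 20 h with 5 μM, then harvested. Protein content and phosphorylation status in cell extracts read by Western blotting at 50 μg protein per lane.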

SH-SY5Y [18] = assay: Cytotoxicity against human SH-SY5Y assessed as decrease in ERK2 protein level at 5 uM after 20 hrs by Western blotting; assay type: functional, cell-based; how it was run: as §6
SH-SY5Y [19] = assay: Cytotoxicity against human SH-SY5Y assessed as decrease in ERK1 phosphorylation at 5 uM after 20 hrs by Western blotting; assay type: functional, cell-based; how it was run: as §6
SH-SY5Y [20] = assay: Cytotoxicity against human SH-SY5Y assessed as decrease in ERK2 phosphorylation at 5 uM after 20 hrs by Western blotting; assay type: functional, cell-based; how it was run: as §6
HL-60 [21] = assay: Cytotoxicity against human HL60 cells after 24 hrs by dye exclusion assay; details: HL-60, 24 h
SH-SY5Y [22] = assay: Cytotoxicity against human SH-SY5Y assessed as p53 protein accumulation at 5 uM after 20 hrs by Western blotting; assay type: functional, cell-based; how it was run: as §6
SH-SY5Y [23] = assay: Cytotoxicity against human SH-SY5Y at 1 uM after 24 hrs by trypan blue exclusion assay; assay type: functional, cell-based
How it was run: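 SH-SY5Y cells given 1 μM. Viability at 24 h scored by dye exclusion.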

SMILES: COc1ccccc1CNCCCCCCCCCCN1C(=O)c2ccc3c4c(ccc(c24)C1=O)C(=O)N(CCCCCCCCCCNCc1ccccc1OC)C3=O
IC50 (SK-BR-3 [1]): 200 nM | IC50 (CCRF-CEM [2]): 700 nM

Activity [3]: inactive | Activity [4]: inactive
SMILES: COc1ccccc1CNCCCCCCCCCN1C(=O)c2cccc3cccc(c23)C1=O
IC50 (SK-BR-3 [1]): 500 nM | IC50 (CCRF-CEM [2]): 1300 nM

SMILES: COc1ccccc1CNCCCCCCCN1C(=O)c2ccc3c4c(ccc(c24)C1=O)C(=O)N(CCCCCCCNCc1ccccc1OC)C3=O
IC50 (SK-BR-3 [1]): 1700 nM | IC50 (CCRF-CEM [2]): 2500 nM

Activity [3]: inactive | Activity [4]: inactive
SMILES: COc1ccccc1CNCCN1C(=O)c2cccc3cccc(c23)C1=O
IC50 (SK-BR-3 [1]): 2000 nM | Activity (CCRF-CEM [5]): inactive

SMILES: COc1ccccc1CNCCCCN1C(=O)c2ccc3c4c(ccc(c24)C1=O)C(=O)N(CCCCNCc1ccccc1OC)C3=O
IC50 (SK-BR-3 [1]): 700 nM | IC50 (CCRF-CEM [2]): 800 nM

SMILES: COc1ccccc1CNCCCCCCCCCN1C(=O)c2ccc3c4c(ccc(c24)C1=O)C(=O)N(CCCCCCCCCNCc1ccccc1OC)C3=O
IC50 (SK-BR-3 [1]): 400 nM | IC50 (CCRF-CEM [2]): 1400 nM

SMILES: COc1ccccc1CNCCCCCCCCN1C(=O)c2ccc3c4c(ccc(c24)C1=O)C(=O)N(CCCCCCCCNCc1ccccc1OC)C3=O
IC50 (SK-BR-3 [1]): 1000 nM | IC50 (CCRF-CEM [2]): 1600 nM

SMILES: COc1ccccc1CNCCCCCN1C(=O)c2ccc3c4c(ccc(c24)C1=O)C(=O)N(CCCCCNCc1ccccc1OC)C3=O
IC50 (SK-BR-3 [1]): 1100 nM | IC50 (CCRF-CEM [2]): 1100 nM

SMILES: COc1ccccc1CNCCCCCCN1C(=O)c2cccc3cccc(c23)C1=O
Activity (SK-BR-3 [6]): inactive | Activity (CCRF-CEM [5]): inactive

SMILES: COc1ccccc1CNCCCCCCN1C(=O)c2ccc3c4c(ccc(c24)C1=O)C(=O)N(CCCCCCNCc1ccccc1OC)C3=O
IC50 (SK-BR-3 [1]): 1200 nM | IC50 (CCRF-CEM [2]): 2200 nM

SMILES: COc1ccccc1CNCCN1C(=O)c2ccc3c4c(ccc(c24)C1=O)C(=O)N(CCNCc1ccccc1OC)C3=O
IC50 (SK-BR-3 [1]): 700 nM | IC50 (CCRF-CEM [2]): 1300 nM | EC50 (Calf thymus DNA): 93 nM | Kapp (Calf thymus DNA): 2.72 ×10⁸ /M | Activity [3]: inactive | Activity [4]: inactive | Activity (HL-60 [7]): Active | Activity (HL-60 [8]): Active | Activity (HL-60 [9]): Active | Activity (HL-60 [10]): Dose-dependent effect | Activity (SH-SY5Y [11]): Active | Activity (H9c2): Active | Activity (Jurkat): Active | viability at 1 µM (SH-SY5Y [12]): 60% | Activity (SH-SY5Y [13]): Active | IC50 (SH-SY5Y [14]): 1400 nM | Activity (SH-SY5Y [15]): Active | viability at 5 µM (SH-SY5Y [16]): 70% | Activity (SH-SY5Y [17]): Active | Activity (SH-SY5Y [18]): Active | Activity (SH-SY5Y [19]): Active | Activity (SH-SY5Y [20]): Active | IC50 (HL-60 [21]): 900 nM

SMILES: CN(C)CCN1C(=O)c2cccc3cc([N+](=O)[O-])cc(c23)C1=O [MITONAFIDE]
EC50 (Calf thymus DNA): 11500 nM | Kapp (Calf thymus DNA): 2.2 ×10⁶ /M | Activity (HL-60 [7]): Active | Activity (HL-60 [8]): Active | Activity (SH-SY5Y [22]): Active | viability at 5 µM (SH-SY5Y [16]): 70% | Activity (SH-SY5Y [17]): Active | Activity (SH-SY5Y [18]): Active | Activity (SH-SY5Y [19]): inactive | Activity (SH-SY5Y [20]): inactive | IC50 (HL-60 [21]): 1600 nM

SMILES: COc1ccccc1CNCCCCCCCCN1C(=O)c2cccc3cccc(c23)C1=O
IC50 (SK-BR-3 [1]): 1400 nM | IC50 (CCRF-CEM [2]): 1200 nM

SMILES: COc1ccccc1CNCCCCCN1C(=O)c2cccc3cccc(c23)C1=O
Activity (SK-BR-3 [6]): inactive | Activity (CCRF-CEM [5]): inactive

SMILES: COc1ccccc1CNCCCCCCCN1C(=O)c2cccc3cccc(c23)C1=O
Activity (SK-BR-3 [6]): inactive | Activity (CCRF-CEM [5]): inactive

SMILES: COc1ccccc1CNCCCCCCCCCCN1C(=O)c2cccc3cccc(c23)C1=O
IC50 (SK-BR-3 [1]): 2000 nM | IC50 (CCRF-CEM [2]): 8000 nM

EC50 (Calf thymus DNA): 122 nM | Kapp (Calf thymus DNA): 2.07 ×10⁸ /M | Activity [3]: inactive | Activity [4]: inactive
SMILES: COc1ccccc1CNCCCN1C(=O)c2ccc3c4c(ccc(c24)C1=O)C(=O)N(CCCNCc1ccccc1OC)C3=O
IC50 (SK-BR-3 [1]): 200 nM | IC50 (CCRF-CEM [2]): 400 nM | Activity (HL-60 [7]): Active | Activity (HL-60 [8]): Active | Activity (HL-60 [9]): Active | Activity (HL-60 [10]): Dose-dependent effect | Activity (SH-SY5Y [13]): Active | IC50 (SH-SY5Y [14]): 1400 nM | Activity (SH-SY5Y [23]): inactive | viability at 5 µM (SH-SY5Y [16]): 70% | Activity (SH-SY5Y [17]): Active | Activity (SH-SY5Y [18]): Active | Activity (SH-SY5Y [19]): Active | Activity (SH-SY5Y [20]): Active | IC50 (HL-60 [21]): 1200 nM

SMILES: COc1ccccc1CNCCCCN1C(=O)c2cccc3cccc(c23)C1=O
IC50 (SK-BR-3 [1]): 1700 nM | IC50 (CCRF-CEM [2]): 3200 nM

SMILES: COc1ccccc1CNCCCN1C(=O)c2cccc3cccc(c23)C1=O
Activity (SK-BR-3 [6]): inactive | Activity (CCRF-CEM [5]): inactive
